In assay [1] the test system is Hepatitis C virus. The assay can be described thus: Antiviral activity against HCV subtype 1b Con1 infected in human HuH7 cells assessed as reduction in viral RNA level after 48 hrs by qRT-PCR analysis. In kind it is functional, organism-based, Hepacivirus hominis. As to conditions: Con1, Huh-7, 48 h. The method, boiled down:
(§1)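 Con1 genotype 1b subgenomic replicon Huh7 cells (clone A or derived lines) were seeded at 10,000/well overnight without G418. They were treated 48 h with serially diluted compound in 2% FBS and 0.5% DMSO. HCV RNA was measured by TaqMan qRT-PCR and normalized to total RNA. Six replicates per point; EC50 is the concentration giving 50% reduction in HCV RNA.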
Background: Quantitative PCR measures a nucleic acid by following its amplification.

In assay [2] the test system is Hepatitis C virus. The assay can be described thus: Antiviral activity against HCV subtype 1b Con1 infected in human HuH7 cells assessed as reduction in viral RNA level after 48 hrs by MTS assay. The conditions noted are these: Con1, Huh-7, 48 h.
Assay [3] has as its system Hepatitis C virus. Nature of the assay: Antiviral activity against cyclosporine A/NIM-resistant HCV subtype 1b Con1 infected in human HuH7 cells assessed as reduction in viral RNA level after 48 hrs by qRT-PCR analysis. The conditions noted are these: Con1, Huh-7, 48 h.
Assay [4] relates to Hepatitis C virus. Nature of the assay: Antiviral activity against cyclosporine A-resistant HCV subtype 1b Con1 infected in human HuH7 cells assessed as reduction in viral RNA level after 48 hrs by qRT-PCR analysis. As to conditions: Con1, Huh-7, 48 h.
In assay [5] the test system is Hepatitis C virus. Nature of the assay: Antiviral activity against HCV subtype 1b Con1 harboring NIM-resistant NS5A gene infected in human HuH7 cells assessed as reduction in viral RNA level after 48 hrs by qRT-PCR analysis. The conditions noted are these: Con1, Huh-7, 48 h.
In assay [6] the test system is Hepatitis C virus. The assay can be described thus: Antiviral activity against HCV subtype 1b Con1 infected in cyclosporine A/NIM-resistant human HuH7 cells assessed as reduction in viral RNA level after 48 hrs by qRT-PCR analysis. Type of assay: functional, organism-based, Hepacivirus hominis. The conditions noted are these: Con1, Huh-7, 48 h. The method, boiled down:
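CsA/NIM-resistant cells were cured of replicon: G418 removed, then 1 μM BILN2061 for 2 weeks and 5 μM for 2 more. Wild-type pCon1 replicon RNA was electroporated back in and cells selected in 250 μg/ml G418 for at least 2 weeks. Pooled colonies were treated 48 h with compound; EC50 came from qRT-PCR HCV RNA normalized to total RNA.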

The subject of assay [7] is Hepatitis C virus. Nature of the assay: Antiviral activity against HCV subtype 1b Con1 infected in human HuH7 cells assessed as reduction in viral RNA level after 48 hrs by qRT-PCR analysis relative to control. In kind it is functional, Hepacivirus hominis, Huh-7. The method, boiled down:
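Subgenomic genotype 1b Con1 replicon cells (clone A and derived lines) seeded 10,000/well overnight without G418, then treated 48 h with serially diluted compound in 2% FBS, 0.5% DMSO. HCV RNA quantified by TaqMan qRT-PCR, normalized to total RNA; six replicates per point. Percent inhibition versus control cells; EC50 is the concentration reducing HCV RNA by 50%.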

Assay [8] deals with Hepatitis C virus. Nature of the assay: Antiviral activity against cyclosporine A/NIM811-resistant HCV subtype 1b Con1 infected in human HuH7 cells assessed as reduction in viral RNA level after 48 hrs by qRT-PCR analysis. In kind it is functional, organism-based, Hepacivirus hominis. As to conditions: Con1, Huh-7, 48 h. The method, boiled down: as §1
Assay [9] relates to Hepatitis C virus. Nature of the assay: Antiviral activity against HCV subtype 1b Con1 harboring NS5A and NS5B C575G mutant […] infected in human HuH7 cells assessed as reduction in viral RNA level after 48 hrs by qRT-PCR analysis. Type of assay: functional, organism-based, Hepacivirus hominis. The conditions noted are these: Con1, Huh-7, 48 h.
Assay [10] deals with Hepatitis C virus. Nature of the assay: Antiviral activity against cyclosporine A/NIM811-resistant HCV subtype 1b Con1 infected in human HuH7 cells assessed as reduction in viral RNA level after 48 hrs by qRT-PCR analysis relative to control. Type of assay: functional, Hepacivirus hominis, Huh-7. The method, boiled down:
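Clone A replicon cells were resistance-selected by 8-week passage with increasing CsA up to 5 μM, then 5 μM NIM811 for 5 more weeks, with 250 μg/ml G418. Control cells were passaged in 0.2% DMSO for the same period. Both were seeded at 10,000/well and treated 48 h with serial dilutions in 2% FBS/0.5% DMSO. HCV RNA was measured by qRT-PCR, normalized to total RNA. EC50 expressed as fold over DMSO control.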

Assay [11] concerns Hepatitis C virus. Nature of the assay: Antiviral activity against wild type HCV subtype 1b Con1 infected in human HuH7 cells assessed as reduction in viral RNA level after 48 hrs by qRT-PCR analysis. In kind it is functional, organism-based, Hepacivirus hominis. The conditions noted are these: Con1, Huh-7, 48 h. The method, boiled down: as §1
In assay [12] the test system is Hepatitis C virus. The assay can be described thus: Antiviral activity against HCV subtype 1b Con1 harboring wild type protease infected in human HuH7 cells assessed as reduction in viral RNA level after 48 hrs by qRT-PCR analysis. As to conditions: Con1, Huh-7, 48 h. Type of assay: functional, organism-based, Hepacivirus hominis. The method, boiled down: as §1

As usually defined, the EC50 is the concentration needed to bring the measured effect to its halfway point. Regarding `COc1ccc2c(O[C@@H]3C[C@H]4C(=O)N[C@]5(C(=O)O)C[C@H]5/C=C\CCCCC[C@H](NC(=O)OC5CCCC5)C(=O)N4C3)cc(-c3csc(NC(C)C)n3)nc2c1` [CILUPREVIR], the EC50 in the assay on Hepatitis C virus [1] was determined as 0.0014 µM.

On to `C/C=C/C[C@@H](C)[C@@H](O)[C@H]1C(=O)N[C@@H](CC)C(=O)N(C)CC(=O)N(C)[C@@H](CC(C)C)C(=O)N[C@@H](C(C)C)C(=O)N(C)[C@@H](CC(C)C)C(=O)N[C@@H](C)C(=O)N[C@H](C)C(=O)N(C)[C@@H](CC(C)C)C(=O)N(C)[C@@H](CC(C)C)C(=O)N(C)[C@@H](C(C)C)C(=O)N1C` [CYCLOSPORINE], for which the EC50 was 0.21 µM in the assay on Hepatitis C virus [2], above 10 µM in the assay with Hepatitis C virus [3] and 3.39 µM with Hepatitis C virus [4].

With `C/C=C/C[C@@H](C)[C@@H](O)[C@H]1C(=O)N[C@@H](CC)C(=O)N(C)CC(=O)N(C)[C@@H]([C@@H](C)CC)C(=O)NC(C(C)C)C(=O)N(C)[C@@H](CC(C)C)C(=O)N[C@@H](C)C(=O)N[C@H](C)C(=O)N(C)C(CC(C)C)C(=O)N(C)[C@@H](CC(C)C)C(=O)N(C)[C@@H](C(C)C)C(=O)N1C` (single isomer, unassigned) [NIM811], the EC50 in the assay with Hepatitis C virus [3] worked out at 3.5 µM; in the assay with Hepatitis C virus [5], 0.94 µM; in the assay with Hepatitis C virus [6], 0.17 µM; with Hepatitis C virus [8], 1.5 µM; with Hepatitis C virus [9] it was 1.14 µM; in the assay with Hepatitis C virus [1] it was 0.084 µM. Also, the EC50 in the assay on Hepatitis C virus [4] came out at 0.83 µM; in the assay on Hepatitis C virus [11], 0.12 µM; in the assay on Hepatitis C virus [12], 0.23 µM. In addition, the results for the “fold change (FC)” value in the assay with Hepatitis C virus [7] and with Hepatitis C virus [10] were 1 and 17.9, respectively.

The record behind these values is ChEMBL document CHEMBL1255435, “Mechanism of resistance of hepatitis C virus replicons to structurally distinct cyclophilin inhibitors” (Antimicrob Agents Chemother, 2010).
